The source of these data is ChEMBL document CHEMBL1828503, “Design, synthesis and docking studies of quinoline-oxazolidinone hybrid molecules and their antitubercular properties” (2011).

In brackets after ≈: the same amount, converted by molar mass.

Holding throughout (format): functional
The subject of assay [1] is Mycobacterium tuberculosis. The experiment in a line: Antimicrobial activity against Mycobacterium tuberculosis H37Rv ATCC 27294 assessed as growth inhibition after 7 days by resazurin assay. (The colour change of resazurin is a common sign of viable cells or microbes.)
The subject of assay [2] is Mycobacterium tuberculosis. The experiment in a line: Antimicrobial activity against Mycobacterium tuberculosis H37Rv ATCC 27294 after 7 days by resazurin assay. As to conditions: H37Rv ATCC 27294, 168 h. The method in brief:
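M. tuberculosis H37Rv ATCC 27294 culture diluted into fresh medium in 96-well microtitre plates. Compounds were taken from 2 mg/mL stocks in DMF, with DMF-only control tubes and rifampicin and isoniazid as references. Plates were incubated 37 °C for 7 days, then 0.01% aqueous resazurin was added and read after 1 h at 37 °C. MIC is the lowest concentration preventing the blue-to-pink change.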

A further assay concerns Pseudomonas aeruginosa. The experiment in a line: Antimicrobial activity against Pseudomonas aeruginosa ATCC 27853 after 18 to 48 hrs by serial dilution method.
Another assay has as its system Staphylococcus aureus. Put plainly: Antimicrobial activity against Staphylococcus aureus ATCC 25923 after 18 to 48 hrs by serial dilution method.
Assay [3] concerns Mycolicibacterium fortuitum. The experiment in a line: Antimicrobial activity against Mycobacterium fortuitum ATCC 19542 after 7 days by resazurin assay. As to conditions: ATCC 19542, 168 h. The method, boiled down: (§1)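 Resazurin microplate assay. Culture added to fresh medium in 96-well plates. Compound stocks 2 mg/mL in DMF. DMF-only controls, with rifampicin and isoniazid as references. Incubated 7 days at 37 °C, then 0.01% resazurin in water added. Blue-to-pink change read after 1 h at 37 °C. MIC taken as the lowest concentration preventing the colour change.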

The next assay has as its system Escherichia coli. Put plainly: Antimicrobial activity against Escherichia coli ATCC 25922 after 18 to 48 hrs by serial dilution method.
For the next assay, the system named is Klebsiella pneumoniae. The experiment in a line: Antimicrobial activity against Klebsiella pneumoniae clinical isolate after 18 to 48 hrs by serial dilution method.
The test system of assay [4] is Mycolicibacterium smegmatis. Put plainly: Antimicrobial activity against Mycobacterium smegmatis ATCC 19420 after 7 days by resazurin assay. The following applies: ATCC 19420, 168 h. The method, boiled down: as §1
The next assay concerns Streptococcus pyogenes. Put plainly: Antimicrobial activity against Streptococcus pyogenes clinical isolate after 18 to 48 hrs by serial dilution method.

As a reminder, the MIC is the least concentration at which growth counts as inhibited. Consider `COc1ccc2nc(C)cc(N3CC(CNC(=O)C4CCC4)OC3=O)c2c1` (centres undefined), for which, in assay [1], the “growth inhibition (GI)” value worked out at 85%. Further, the MIC in assay [2] turned out to be 2.5 µg/mL (≈ 6.77 µM); in the assay on Pseudomonas aeruginosa, 3.12 µg/mL (≈ 8.46 µM); with Staphylococcus aureus, 1.6 µg/mL (≈ 4.33 µM); in assay [3], 100 µg/mL (≈ 271 µM); with Escherichia coli, 1.6 µg/mL (≈ 4.33 µM); in the assay with Klebsiella pneumoniae, 6.25 µg/mL (≈ 16.9 µM). Besides, the MIC in assay [4] was 100 µg/mL (≈ 271 µM); in the assay with Streptococcus pyogenes it was 1.6 µg/mL (≈ 4.33 µM).
On to `COc1ccc2nc(C)cc(NC(=O)CN3CC(CN4CCN(C(C)(C)C)CC4)OC3=O)c2c1` (centres undefined), for which the “growth inhibition (GI)” value in [1] is on record as 0%. In addition, the MIC in assay [2] worked out at 100 µg/mL (≈ 213 µM); against Pseudomonas aeruginosa, 0.8 µg/mL (≈ 1.7 µM); in the assay with Staphylococcus aureus it was 1.6 µg/mL (≈ 3.41 µM); in assay [3] it was 100 µg/mL (≈ 213 µM); against Escherichia coli, 1.6 µg/mL (≈ 3.41 µM); in the assay with Klebsiella pneumoniae, 1.6 µg/mL (≈ 3.41 µM). Besides, the results for the MIC (in assay [4]; in the assay on Streptococcus pyogenes) were 100 µg/mL (≈ 213 µM) and 0.8 µg/mL (≈ 1.7 µM), respectively.
For `COc1ccc2nc(C)cc(NC(=O)CN3CC(CN4CCCC4)OC3=O)c2c1` (centres undefined), the “growth inhibition (GI)” value in assay [1] worked out at 0%. Moreover, the MIC in assay [2] was 100 µg/mL (≈ 251 µM); against Pseudomonas aeruginosa, 1.6 µg/mL (≈ 4.02 µM); against Staphylococcus aureus, 6.25 µg/mL (≈ 15.7 µM); in assay [3], 100 µg/mL (≈ 251 µM); in the assay on Escherichia coli it was above 12.5 µg/mL; against Klebsiella pneumoniae, above 12.5 µg/mL. In addition, the minimal inhibitory concentration (MIC) in [4] was 100 µg/mL (≈ 251 µM); against Streptococcus pyogenes, 3.12 µg/mL (≈ 7.84 µM).
Take `COc1ccc2nc(C)cc(NC(=O)CN3CC(CN4CCCCC4)OC3=O)c2c1` (centres undefined): the “growth inhibition (GI)” value in [1] was found to be 0%. Moreover, the MIC in assay [2] was 100 µg/mL (≈ 242 µM); in the assay on Pseudomonas aeruginosa it was 3.12 µg/mL (≈ 7.58 µM); against Staphylococcus aureus, 3.12 µg/mL (≈ 7.58 µM); in [3], 100 µg/mL (≈ 242 µM); against Escherichia coli, above 12.5 µg/mL; against Klebsiella pneumoniae, above 12.5 µg/mL. Also, the values for the MIC (in [4]; against Streptococcus pyogenes) were 100 µg/mL (≈ 242 µM) and 6.25 µg/mL (≈ 15.2 µM), respectively.
Turning to `COc1ccc2nc(C)cc(NC(=O)CN3CC(CN4CCN(C(C)=O)CC4)OC3=O)c2c1` (centres undefined), in assay [1], the “growth inhibition (GI)” value stood at 80%. Also, the MIC worked out at 5 µg/mL (≈ 11 µM) in [2]; 1.6 µg/mL (≈ 3.51 µM) against Pseudomonas aeruginosa; 0.8 µg/mL (≈ 1.76 µM) against Staphylococcus aureus; 100 µg/mL (≈ 220 µM) in [3]; 1.6 µg/mL (≈ 3.51 µM) with Escherichia coli; 1.6 µg/mL (≈ 3.51 µM) with Klebsiella pneumoniae. Further, the figures for the MIC (in [4]; against Streptococcus pyogenes) were 100 µg/mL (≈ 220 µM) and 0.8 µg/mL (≈ 1.76 µM), respectively.
Take `COc1ccc2nc(C)cc(N3CC(CNC(C)=O)OC3=O)c2c1` (centres undefined): in assay [1], the “growth inhibition (GI)” value turned out to be 95%. The MIC in assay [2] is 0.625 µg/mL (≈ 1.9 µM); with Pseudomonas aeruginosa, 0.4 µg/mL (≈ 1.21 µM); against Staphylococcus aureus, 0.8 µg/mL (≈ 2.43 µM); in assay [3], 10 µg/mL (≈ 30.4 µM); against Escherichia coli, 0.2 µg/mL (≈ 0.607 µM); against Klebsiella pneumoniae it was 0.1 µg/mL (≈ 0.304 µM). Moreover, the MIC in [4] came out at 2.5 µg/mL (≈ 7.59 µM); in the assay on Streptococcus pyogenes, 0.2 µg/mL (≈ 0.607 µM).
As to `COc1ccc2nc(C)cc(NC(=O)CN3CC(CN4CCN(C(C)C)CC4)OC3=O)c2c1` (centres undefined), the “growth inhibition (GI)” value in assay [1] is 85%. Also, the MIC worked out at 5 µg/mL (≈ 11 µM) in assay [2]; 0.8 µg/mL (≈ 1.76 µM) against Pseudomonas aeruginosa; 1.6 µg/mL (≈ 3.51 µM) against Staphylococcus aureus; 100 µg/mL (≈ 220 µM) in assay [3]; 0.8 µg/mL (≈ 1.76 µM) against Escherichia coli; 3.12 µg/mL (≈ 6.86 µM) with Klebsiella pneumoniae. Also, the minimal inhibitory concentration (MIC) was determined as 100 µg/mL (≈ 220 µM) in [4] and 1.6 µg/mL (≈ 3.51 µM) against Streptococcus pyogenes.
In the case of `COc1ccc2nc(C)cc(N3CC(CNC(=O)c4ccccc4)OC3=O)c2c1` (centres undefined), the “growth inhibition (GI)” value in assay [1] came to 0%. Besides, the MIC was 100 µg/mL (≈ 255 µM) in [2]; above 12.5 µg/mL with Pseudomonas aeruginosa; 3.12 µg/mL (≈ 7.98 µM) against Staphylococcus aureus; 100 µg/mL (≈ 255 µM) in [3]; above 12.5 µg/mL in the assay on Escherichia coli; 6.25 µg/mL (≈ 16 µM) against Klebsiella pneumoniae. The minimal inhibitory concentration (MIC) in assay [4] turned out to be 100 µg/mL (≈ 255 µM); against Streptococcus pyogenes it was 3.12 µg/mL (≈ 7.98 µM).
For `COc1ccc2nc(C)cc(NC(=O)CN3CC(CN(C)C)OC3=O)c2c1` (centres undefined), the “growth inhibition (GI)” value in assay [1] was 95%. Besides, the MIC in [2] stood at 0.625 µg/mL (≈ 1.68 µM); in the assay with Pseudomonas aeruginosa, 0.2 µg/mL (≈ 0.537 µM); against Staphylococcus aureus, 0.8 µg/mL (≈ 2.15 µM); in assay [3], 10 µg/mL (≈ 26.9 µM); in the assay on Escherichia coli, 0.2 µg/mL (≈ 0.537 µM); in the assay on Klebsiella pneumoniae, 0.4 µg/mL (≈ 1.07 µM). Further, the results for the MIC (in [4]; against Streptococcus pyogenes) were 2.5 µg/mL (≈ 6.71 µM) and 0.8 µg/mL (≈ 2.15 µM), respectively.
On to `COc1ccc(C(=O)NCC2CN(c3cc(C)nc4ccc(OC)cc34)C(=O)O2)c(C)c1` (centres undefined), for which, in [1], the “growth inhibition (GI)” value worked out at 85%. The MIC in assay [2] came out at 1 µg/mL (≈ 2.3 µM); against Pseudomonas aeruginosa, 3.12 µg/mL (≈ 7.18 µM); with Staphylococcus aureus, 0.8 µg/mL (≈ 1.84 µM); in assay [3], 100 µg/mL (≈ 230 µM); with Escherichia coli, 1.6 µg/mL (≈ 3.67 µM); with Klebsiella pneumoniae, 0.8 µg/mL (≈ 1.84 µM). Further, the MIC in [4] is 100 µg/mL (≈ 230 µM); in the assay with Streptococcus pyogenes, 1.6 µg/mL (≈ 3.67 µM).
As for `COc1ccc2nc(C)cc(NC(=O)CN3CC(CNC4CCCC4)OC3=O)c2c1` (centres undefined), in [1], the “growth inhibition (GI)” value is 0%. In addition, the MIC in assay [2] was 100 µg/mL (≈ 242 µM); against Pseudomonas aeruginosa it was above 12.5 µg/mL; against Staphylococcus aureus it was above 12.5 µg/mL; in assay [3] it was 100 µg/mL (≈ 242 µM); against Escherichia coli it was above 12.5 µg/mL; against Klebsiella pneumoniae, 6.25 µg/mL (≈ 15.2 µM). Also, the MIC was 100 µg/mL (≈ 242 µM) in assay [4] and 6.25 µg/mL (≈ 15.2 µM) against Streptococcus pyogenes.
